Results reported in paper PMC3556220 (Biochimica et biophysica acta, 2012).

Assays:
[1] = test system: non-endocrine tumors; settings: cited from earlier work
[2] = test system: BON cells; assay: MTT assay of BON cell growth; assay type: cell-based, human; settings: for stimulation of BON cell growth, MTT assay: 24 h incubation, serum-free medium, read at 595 nm, mean of 6 experiments
Procedure, shortened: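 BON cells (5 × 10^3/well) were grown 24 h in DMEM/F12K + 10% FBS, washed with PBS, then exposed 24 h to peptides/hormones in serum-free DMEM/F12K, with or without EGFR inhibitor at 1 μM. MTT (1.2 mM final) was present for the last 3 h. Formazan was dissolved in 0.04 N HCl/isopropanol for 5 min at RT and absorbance read at 595 nm. Mean ± SEM, 6 experiments.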

[3] = test system: EGFR (Y^1068 phosphorylation); assay: Western blot of EGFR Tyr^1068 phosphorylation in BON cells; assay type: cell-based, human; settings: for inhibition of NT-stimulated EGFR Y^1068 phosphorylation by antioxidant: NAC or Tiron pre-treatment (one range for both); for inhibition of Bn-analogue-stimulated EGFR Y^1068 phosphorylation by antioxidant: NAC or Tiron pre-treatment; for stimulation of Y^1068 EGFR phosphorylation: Western blot, densitometry
Procedure, shortened: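 BON cells were stimulated with EGF 16 nM or peptides 1 µM for 30 min or over time courses; inhibitor sets used 1 h stimulation. Lysis was in pH 7.5 Triton/deoxycholate buffer with orthovanadate. Equal protein ran on 4–20% SDS-PAGE onto nitrocellulose. Probes: anti-phospho-EGFR Tyr1068 (1:1000, overnight 4 °C), tubulin loading control, HRP secondary, chemiluminescence on film, band densitometry. Mean ± SEM, 3–4 experiments.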

[4] = test system: QGP-1 cells; assay: [^3H]-Thymidine uptake, QGP-1 cell growth; assay type: cell-based, human; settings: n = 6; for stimulation of cell growth, [^3H]-Thymidine incorporation: 24 h, serum-free medium, EGFR-dependent
Procedure, shortened: (§1)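 Plating: BON 1.5 × 10^5/well in DMEM/F12K; QGP-1 4 × 10^4/well in RPMI; both with 10% FBS. After 24 h, cells were serum-starved 24 h, then exposed 24 h to peptides/hormones with or without EGFR inhibitor at 1 µM. [3H]-thymidine was present for the final 6 h. Cells were washed in ice-cold PBS, precipitated in 5% TCA (30 min, 4 °C), dissolved in 0.5 N NaOH/0.5% SDS and scintillation-counted. Mean ± SEM, 6 experiments.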

[5] = test system: BON cells; settings: cited from earlier work; for induction of apoptosis: BON cells
[6] = test system: progressive metastatic NETs; settings: phase II trial, patients with progressive metastatic NETs; cited from earlier work
[7] = test system: NCH720 cells; settings: broncho-pulmonary NET cell line; cited from earlier work
[8] = test system: KRJ-I cells; settings: cited from earlier work
[9] = test system: BON cells; assay: [^3H]-Thymidine uptake, BON cell growth; assay type: cell-based, human; settings: 24 h incubation, serum-free medium, mean of 6 experiments
Procedure, shortened: as §1

[10] = test system: non-small-cancer lung cells / lung cancer; settings: cited from earlier work
[11] = test system: HNSCC; settings: cited from earlier work; for cell proliferation: HNSCC
[12] = test system: rat insulinoma cell lines; settings: cited from earlier work
[13] = test system: BON cells; assay: BON cell growth, galanin and CCK/gastrin; assay type: cell-based, human; settings: data not shown
Procedure, shortened: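 BON cells are grown in DMEM/F12K with 10% FBS, then washed and serum-starved, and test compound is added for 24 h. For the MTT read-out, 5×10^3 cells/well get 1.2 mM MTT (final) for the last 3 h, are lysed in 0.04N HCl/isopropanol, and are read at 595 nm. For thymidine uptake, 1.5×10^5 cells/well are starved 24 h and pulsed with [3H]-thymidine for the final 6 h. Samples are TCA-precipitated, solubilised in NaOH/SDS, and scintillation-counted.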

[14] = test system: pancreatic adenocarcinoma cells; settings: cited from earlier work
[15] = test system: prostate cancer cells; settings: cited from earlier work

## COc1cc2ncnc(Nc3cccc(Cl)c3)c2cc1OC [AG1478]
[1]
  inhibition of cell growth stimulated by various GI hormones/neurotransmitters: able to inhibit cell growth
[2]; BON cells, AG1478 1 μM pre-treatment, 24 h, n = 6
  inhibition of growth stimulated by each GI hormone, EGF or TGFα, MTT assay: completely inhibited
[3]; AG1478 1 μM, stimulant Bn-analogue, 30 min, n = 4
  inhibition of Bn-analogue-stimulated Y^1068 EGFR phosphorylation: inhibited completely
[3]; AG1478 1 μM, stimulant EGF, 30 min, n = 4
  inhibition of EGF-stimulated Y^1068 EGFR phosphorylation: 88%
[3]; AG1478 1 μM, stimulant NT, 30 min, n = 4
  inhibition of NT-stimulated Y^1068 EGFR phosphorylation: inhibited completely
[4]; AG1478 1 μM pre-treatment, [^3H]-Thymidine uptake
  inhibition of the increase of cell growth induced by the GI hormones: blocked the increase of cell growth
[5]
  induction of apoptosis: induces apoptosis
  BON cell basal proliferation: completely blocks BON cell basal proliferation

## CN(C)CCCn1cc(C2=C(c3c[nH]c4ccccc34)C(=O)NC2=O)c2ccccc21 [GF 109203X]
[3]; GF 109203X pre-treatment, NT 1 μM, 1 h, n = 3
  inhibition of NT-stimulated EGFR Y^1068 phosphorylation by PKC inhibitor: 77%

## CNC(=O)[C@H](Cc1c[nH]c2ccccc12)NC(=O)[C@@H](CC(=O)NO)CC(C)C [GM 6001]
[3]; GM 6001 pre-treatment, Bn-analogue 1 μM, 1 h, n = 3
  reduction of Bn-analogue-stimulated EGFR Y^1068 phosphorylation by MMP inhibitor: 75%
[3]; GM 6001 pre-treatment, NT 1 μM, 1 h, n = 3
  reduction of NT-stimulated EGFR Y^1068 phosphorylation by MMP inhibitor: 60%

## COc1cc2ncnc(Nc3ccc(F)c(Cl)c3)c2cc1OCCCN1CCOCC1 [Gefitinib]
[6]
  tumor stabilization: stabilization of the tumors
[5]
  induction of apoptosis: induces apoptosis
  BON cell basal proliferation: completely blocks BON cell basal proliferation

## CC(=O)N[C@@H](CS)C(=O)O [N-acetylcysteine]
[3]; NT 1 μM, 1 h, n = 3
  inhibition of NT-stimulated EGFR Y^1068 phosphorylation by antioxidant: 37–45%
[3]; Bn-analogue 1 μM, 1 h, n = 3
  inhibition of Bn-analogue-stimulated EGFR Y^1068 phosphorylation by antioxidant: 85%

## COc1cc2ncnc(Nc3cccc(Br)c3)c2cc1OC [PD153035]
[1]
  inhibition of cell growth stimulated by various GI hormones/neurotransmitters: able to inhibit cell growth

## Nc1ncnc2c1cnn2-c1ccccc1 [PP3]
[3]; inhibitor 10 μM, Bn-analogue 1 μM, 1 h, n = 4
  reduction of Bn-analogue-stimulated Y^1068 EGFR phosphorylation: but not PP3, an inactive PP2 analogue
[3]; inhibitor 10 μM, NT 1 μM, 1 h, n = 4
  reduction of NT-stimulated Y^1068 EGFR phosphorylation: but not PP3, an inactive PP2 analogue

## O=S(=O)(O)c1cc(O)c(O)c(S(=O)(=O)O)c1 [Tiron]
[3]; NT 1 μM, 1 h, n = 3
  inhibition of NT-stimulated EGFR Y^1068 phosphorylation by antioxidant: 37–45%
[3]; Bn-analogue 1 μM, 1 h, n = 3
  inhibition of Bn-analogue-stimulated EGFR Y^1068 phosphorylation by antioxidant: 85%

## NCCc1c[nH]c2ccc(O)cc12 [serotonin]
[7]
  cell proliferation: stimulates cell proliferation
[8]
  cell proliferation of KRJ-I: stimulates cell proliferation

## EGF: Human EGF (Recombinant, E. coli)
[2]
  stimulation of BON cell growth, MTT assay: 30%
[8]
  growth of KRJ-I cells: can stimulate growth of both KRJ-I cells and BON cells
[3]; 16 nM, 30 min, n = 4
  stimulation of Y^1068 EGFR phosphorylation: significantly stimulated
[3]; EGF
  peak time of Y^1068 EGFR tyrosine phosphorylation: 2 min
[3]; EGF 16 nM, n = 4
  t1/2 of Y^1068 EGFR phosphorylation: 3 min
[4]
  stimulation of cell growth, [^3H]-Thymidine incorporation: able to stimulate BON cell growth, as well as in QGP-1 cells
[9]
  growth stimulated, [^3H]-Thymidine assessment: 32%
[5]
  growth of BON cells: can stimulate growth of both KRJ-I cells and BON cells
[5]; previous studies
  stimulation of BON cell proliferation (previous studies): stimulates cell proliferation

## NMB: stimulates cell proliferation in non-small-cancer lung cells
[10]
  cell proliferation: stimulate cell proliferation
[11]
  cell proliferation: stimulate cell proliferation

## TGFα: TGFα, BioVision
[2]
  stimulation of BON cell growth, MTT assay: 40%
[8]
  growth of KRJ-I cells: increase cell growth
[3]; 3.6 nM, 30 min, n = 4
  stimulation of Y^1068 EGFR phosphorylation: significantly stimulated
[4]
  stimulation of cell growth, [^3H]-Thymidine incorporation: stimulated cell growth
[9]
  growth stimulated, [^3H]-Thymidine assessment: 42%

## TGFβ
[8]
  growth of KRJ-I cells: increase cell growth

## [DTyr^6, β Ala^11, Phe^13, Nle^14]Bn (6–14) [Bn-analogue]
[3]; 1 μM, 30 min, n = 4
  stimulation of Y^1068 EGFR phosphorylation: significantly stimulated
[3]; 1 μM, n = 4
  maximal increase of EGFR Y^1068 phosphorylation, dose-response: 2.4 fold
[3]; Bn-analogue or NT
  peak time of Y^1068 EGFR tyrosine phosphorylation: 60 min
[3]; time course, 1 μM, 62 min (NT data not shown), n = 4
  increase of EGFR phosphorylation at 62 min: 3.4 fold
[4]
  stimulation of cell growth, [^3H]-Thymidine incorporation: stimulated cell growth

## bombesin
[10]
  cell proliferation: stimulate cell proliferation
[11]
  cell proliferation: stimulate cell proliferation

## bradykinin (RPPGFSPFR; Bradykinin; UniProt P01042 381-389, looked up)
[3]; 1 μM, 30 min, n = 4
  stimulation of Y^1068 EGFR phosphorylation: significantly stimulated
[4]
  stimulation of cell growth, [^3H]-Thymidine incorporation: able to stimulate BON cell growth, as well as in QGP-1 cells
[11]; through its B2 receptor
  growth of HNSCC: stimulates growth of HNSCC

## epiregulin: epiregulin, an EGFR ligand
[12]
  cell growth: stimulates cell growth

## galanin (GWTLNSAGYLLGPHAVGNHRSFSDKNGLTS; Galanin; UniProt P22466 33-62, looked up)
[13]
  effect on cell growth: did not exert any effect on cell growth

## neurotensin [NT]
[14]
  cell growth: stimulate cell growth
[3]; 1 μM, 30 min, n = 4
  stimulation of Y^1068 EGFR phosphorylation: significantly stimulated
[3]; 1 μM, n = 4
  maximal increase of EGFR Y^1068 phosphorylation, dose-response: 2.6 fold
[3]; Bn-analogue or NT
  peak time of Y^1068 EGFR tyrosine phosphorylation: 60 min
[4]
  stimulation of cell growth, [^3H]-Thymidine incorporation: stimulated cell growth
[15]
  cell growth: stimulate cell growth
